# Data from ChEMBL document CHEMBL1156777, “Synthesis and antiprotozoal activity of cationic 1,4-diphenyl-1H-1,2,3-triazoles” (J Med Chem, 2010).
# Legend:
# [1] = system: Trypanosoma brucei rhodesiense; experiment: Antitrypanosomal activity against Trypanosoma brucei rhodesiense STIB900 after 70 hrs by alamar blue assay; type: functional, organism-based; conditions: STIB900, 70 h
# Mus musculus = experiment: Toxicity in NMRI mouse infected with Trypanosoma brucei rhodesiense STIB900 assessed as survival at 5 mg/kg, ip after administered for 4 consecutive days from day 3 postinfection measured after 7 to 30 days; type: organism-based; design: dose 5 mg/kg, route intraperitoneal; conditions: in vivo
# Summary of the method: (§1)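 Female NMRI mice infected ip with 2 × 10⁴ STIB900 bloodstream forms. Groups of four dosed ip daily on days 3–6 postinfection; compounds in DMSO diluted with water to 10% final DMSO. Untreated infected controls. Tail-blood parasitaemia checked on days 7 and 10, twice weekly to day 30, then weekly to day 60. Relapse day recorded for mean relapse day; cure means parasite-free survival to day 60.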
# L6 = experiment: Cytotoxicity against rat L6 cells after 70 hrs by alamar blue assay; type: cell-based; conditions: L6, 70 h
# Summary of the method: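 Cells were exposed to serial dilutions for 70 h at 37 °C, 5% CO₂, then given resazurin for 2–3 h. IC50 came from sigmoidal curves; two independent runs in duplicate. Top concentration was 90 μg/mL, converted to μM by molecular weight.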
# [2] = Selectivity index, ratio of IC50 for rat L6 cells to IC50 for Plasmodium falciparum K1; type: toxicity, cell-based; conditions: read-out: Ratio IC50
# Summary of the method: (§2)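 Each index is L6 IC50 divided by parasite IC50. L6 values are from the 70 h resazurin assay. T. b. rhodesiense STIB900 values are from the 70 h resazurin assay. P. falciparum K1 values are from erythrocytic-stage [³H]-hypoxanthine incorporation: 48 h drug exposure, then 24 h with label. L. donovani values are from the 72 h axenic amastigote CellTiter assay.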
# [3] = Selectivity index, ratio of IC50 for rat L6 cells to IC50 for Trypanosoma brucei rhodesiense STIB900; type: toxicity, cell-based; conditions: read-out: Ratio IC50; summary of the method: as §2
# [4] = system: Trypanosoma brucei rhodesiense; experiment: Antitrypanosomal activity against Trypanosoma brucei rhodesiense STIB900 infected in NMRI mouse assessed as mean parasitemia relaps day at 5 mg/kg, ip; type: functional; conditions: route intraperitoneal; summary of the method: as §1
# Plasmodium falciparum = experiment: Antiplasmodial activity against chloroquine-resistant Plasmodium falciparum K1 infected in human erythrocytes after 48 hrs assessed as [3H]hypoxanthine incorporation by liquid scintillation counting; type: functional, organism-based
# Leishmania donovani = experiment: Antileishmanial activity against Leishmania donovani MHOM/SD/62/1S-CL2D; type: functional, organism-based
# Summary of the method: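 Axenic amastigotes (MHOM/SD/62/1S-CL2_D) adapted from promastigotes and grown in amastigote medium at 37 °C. 6 × 10⁴ parasites per well were exposed to 2-fold serial dilutions for 72 h at 37 °C in humidified 5% CO₂. Growth was read with tetrazolium CellTiter reagent as absorbance at 490 nm. IC50 came from a four-parameter dose–response fit; duplicate determinations were averaged.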
# [5] = Selectivity index, ratio of IC50 for rat L6 cells to IC50 for Leishmania donovani MHOM/SD/62/1S-CL2D; type: toxicity, cell-based; conditions: read-out: Ratio IC50; summary of the method: as §2
SMILES,IC50 [1] [nM],Activity (Mus musculus),IC50 (L6) [nM],selectivity ratio [2],selectivity ratio [3],Activity [4] [days],IC50 (Plasmodium falciparum) [nM],IC50 (Leishmania donovani) [nM],selectivity ratio [5]
COc1ccc(C(=N)N)cc1-n1cc(-c2cccc(C(=N)N)c2)nn1.Cl.Cl,47,Toxic,> 224000,> 8000,> 4770,17,28,> 100000,–
Cl.Cl.N=C(N)c1ccc(-n2cc(-c3cc(C(=N)N)ccc3O)nn2)cc1,6,Non-toxic,> 219000,> 9960,> 36500,–,22,> 50000,–
COc1ccc(C(=N)N)cc1-n1cc(-c2ccc(C(=N)N)cc2)nn1.Cl.Cl,16,–,> 201000,> 11800,> 12600,23,17,31000,> 6
CC(C)NC(=N)c1ccc(-n2cc(-c3cc(C(=N)NC(C)C)ccc3O)nn2)cc1.Cl,116,Toxic,> 179000,> 6390,> 1540,28.75,28,> 100000,–
Cl.Cl.N=C(N)c1ccc(-c2cn(-c3cccc(C(=N)N)c3)nn2)cc1,6,–,86000,21500,14300,18,4,17000,5
COc1cc(C(=N)N)ccc1-n1cc(-c2ccc(C(=N)N)cc2)nn1.Cl.Cl,38,Toxic,> 183000,> 20300,> 4820,34,9,> 40000,–
COc1ccc(C2=NCCN2)cc1-c1cn(-c2ccc(C3=NCCN3)cc2)nn1.Cl.Cl,21,Toxic,> 188000,> 18800,> 8950,26,10,> 100000,–
CC(C)NC(=N)c1ccc(-n2cc(-c3ccc(C(=N)NC(C)C)cc3O)nn2)cc1.Cl.Cl,37,Non-toxic,> 180000,> 25700,> 4860,–,7,> 50000,–
Cl.Cl.N=C(N)c1cccc(-n2cc(-c3ccc(C(=N)N)cc3O)nn2)c1,8,–,> 210000,> 30000,> 26200,39,7,8000,> 26
COc1ccc(C(=N)N)cc1-c1cn(-c2ccc(C(=N)N)cc2)nn1.Cl.Cl,8,–,> 198000,> 28300,> 24800,15.5,7,4300,> 46
Cl.Cl.N=C(N)c1cccc(-c2cn(-c3ccc(C(=N)N)cc3O)nn2)c1,175,Toxic,> 209000,> 1190,> 1190,14,–,> 100000,–
COc1cc(C(=N)N)ccc1-c1cn(-c2ccc(C(=N)N)cc2)nn1.Cl.Cl,31,–,59400,29700,1920,60,2,13000,5
Cl.Cl.N=C(N)c1ccc(-n2cc(-c3cccc(C(=N)N)c3)nn2)cc1,8,–,8600,2870,1080,17.33,3,12000,< 1
CC(C)NC(=N)c1ccc(-c2cn(-c3ccc(C(=N)NC(C)C)cc3)nn2)cc1.Cl.Cl,201,–,> 183000,> 36600,> 910,8,5,25000,> 7
